# ChEMBL document CHEMBL3734704, “Synthesis and Biological Evaluation of Novel Bouchardatine Derivatives as Potential Adipogenesis/Lipogenesis Inhibitors for Antiobesity Treatment” (J Med Chem, 2015)
# Active and inactive are the calls of the source. No cut-off for these calls is given here.
# Legend:
# [1] = Upregulation of LKB1 expression in mouse 3T3L1 cells at 3 uM after 2 and 24 hrs by western blot analysis; format: functional, cell-based; details: 3T3-L1
# Summary of the method: (§1)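 During 3T3-L1 differentiation with adipogenic cocktail, cells were treated with 3 µM compound for 10 min, 2 h or 24 h. Lysates in RIPA with protease/phosphatase inhibitors were run on SDS-PAGE and Western blotted. Proteins were normalized to GAPDH and expressed relative to the 10 min DMSO group, which was set at 100%; n = 3 independent experiments.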
# [2] = Decrease in triglyceride level in mouse 3T3L1 cells during all developmental stages at 0.5 uM for 9 days; format: functional, cell-based; details: 3T3-L1
# Summary of the method: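 During 3T3-L1 differentiation with compound present (0.5 µM, or 5 µM for one compound), cells were collected and counted every day and triglyceride content was measured by TG assay.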
# [3] = Downregulation of C/EBP beta mRNA level in mouse 3T3L1 cells at 0.3 to 3 uM after 24 hrs by RT-PCR analysis; format: functional, cell-based; details: 3T3-L1
# Summary of the method: (§2)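 3T3-L1 preadipocytes in adipogenic cocktail with compound (0.3-3.0 µM; 3 µM for the 2 h and 24 h time course). Total RNA extracted, cDNA made from 1 µg RNA with oligo primer, then PCR: 95 °C 10 min, 35 cycles of 95 °C 30 s, annealing 45 s, 72 °C 1 min, final 72 °C 10 min. Normalized to actin; n = 3.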
# [4] = Decrease in triglyceride level in mouse 3T3L1 cells at 1 uM measured during 0 to 3 days by oil red O staining based microscopic analysis; format: functional, cell-based; details: 3T3-L1
# Summary of the method: (§3)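 3T3-L1 cells given 1 µM compound during day 0-3, 0-6, 0-9, 3-6, 3-9 or 6-9 of differentiation. On Day 9, intracellular lipid measured by TG assay (Triton lysate, GPO-POD kit, per protein) and by Oil Red O staining with microscopy; n = 3.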
# [5] = Downregulation of C/EBP delta mRNA level in mouse 3T3L1 cells at 0.3 to 3 uM after 24 hrs by RT-PCR analysis; format: functional, cell-based; details: 3T3-L1; summary of the method: as §2
# [6] = Downregulation of FAS level in mouse 3T3L1 cells after 6 days by western blot analysis; format: functional, cell-based; details: 3T3-L1
# Summary of the method: (§4)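 3T3-L1 preadipocytes incubated in adipogenic cocktail with or without compound (0.3, 1.0, 3.0 µM) for the stated periods. Protein levels measured by Western blot (RIPA lysis, PVDF, BSA block, primary 16 h at 4 °C, HRP secondary), normalized to GAPDH/Tubulin and expressed relative to controls; n = 3.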
# [7] = Downregulation of ACC level in mouse 3T3L1 cells after 6 days by western blot analysis; format: functional, cell-based; details: 3T3-L1; summary of the method: as §4
# [8] = biological target: T1, Serine/threonine-protein kinase STK11 (Mus musculus) (UniProt Q9WTK7); test: Activation of LKB1-mediated AMPK in mouse 3T3L1 cells assessed as increase in phophorylated AMPK alpha at Thr 172 residue level at 3 uM by western blot analysis; format: cell-based; details: 3T3-L1, TDE = time-dependent effect
# T1 sequence (whole entry): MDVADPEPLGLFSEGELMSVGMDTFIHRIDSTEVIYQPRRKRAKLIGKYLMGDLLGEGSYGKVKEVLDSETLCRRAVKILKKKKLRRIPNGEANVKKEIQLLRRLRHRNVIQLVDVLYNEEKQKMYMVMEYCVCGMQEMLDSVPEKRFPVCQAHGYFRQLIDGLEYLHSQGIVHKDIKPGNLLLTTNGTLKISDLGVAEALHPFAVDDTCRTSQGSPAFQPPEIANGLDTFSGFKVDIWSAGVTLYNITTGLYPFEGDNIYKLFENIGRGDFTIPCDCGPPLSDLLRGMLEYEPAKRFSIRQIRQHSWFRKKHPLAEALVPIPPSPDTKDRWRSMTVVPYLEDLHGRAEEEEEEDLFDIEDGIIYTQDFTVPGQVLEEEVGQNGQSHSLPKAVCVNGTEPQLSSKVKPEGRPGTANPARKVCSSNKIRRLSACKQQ
# Summary of the method: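 3T3-L1 preadipocytes held in adipogenic cocktail with or without compound at 3 µM, time course (10 min, 2 h, 24 h) during differentiation. Lysis in RIPA with protease/phosphatase inhibitors, SDS-PAGE, PVDF, BSA block, primary antibody 16 h at 4 °C, HRP secondary. Bands normalized to GAPDH, with the 10 min DMSO group set as 100%; n = 3.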
# [9] = Cell cycle arrest in mouse 3T3L1 cells assessed as number of cells at G2/M phase at 1 uM after 24 hrs by flow cytometry (reference value: 37.2%); format: functional, cell-based; details: 3T3-L1
# 3T3-L1 [10] = test: Decrease in lipid droplet accumulation in mouse 3T3L1 cells at 1 uM measured during 0 to 3,0 to 6,0 to 9, 3 to 6, 3 to 9 and 6 to 9 days by oil red O staining based microscopic analysis; format: functional, cell-based; summary of the method: as §3
# [11] = Downregulation of SCD-1 level in mouse 3T3L1 cells after 6 days by western blot analysis; format: functional, cell-based; details: 3T3-L1; summary of the method: as §4
# [12] = Upregulation of LKB1 expression in mouse 3T3L1 cells at 3 uM after 10 mins by western blot analysis; format: functional, cell-based; details: 3T3-L1; summary of the method: as §1
# 3T3-L1 [13] = test: Inhibition of adipogenesis in mouse 3T3L1 cells assessed as reduction in mature adipocytes number at 1 uM measured during 0 to 3,0 to 6,0 to 9, 3 to 6, 3 to 9 and 6 to 9 days by oil red O staining based microscopic analysis; format: functional, cell-based
# Summary of the method: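 Differentiation was induced two days post-confluence (day 0) with IBMX/dexamethasone/insulin for 3 days, then insulin medium. Compound at 1 µM was present during days 0-3, 0-6, 0-9, 3-6, 3-9 or 6-9. On day 9, cells were fixed in 4% formaldehyde, stained with Oil Red O for 30 min, and imaged by microscopy. A TG assay was also run; DMSO vehicle served as control.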
# 3T3-L1 [14] = test: Induction of apoptosis in mouse 3T3L1 cells assessed as early apoptotic cells at 0.3 uM after 24 hrs by annexin-V-FITC and PI staining based flow cytometry (reference value: 0.56%); format: functional
# [15] = Downregulation of PPAR-gamma mRNA level in mouse 3T3L1 cells at 3 uM after 24 hrs by RT-PCR analysis; format: functional, cell-based; details: 3T3-L1; summary of the method: as §2
structure (smiles),measurement,setting,value
O=Cc1c(-c2nc(NCCN3CCCC3)c3ccccc3n2)[nH]c2ccccc12,Activity,[1],Active
same,inhibition,[2],Active
same,inhibition,[3],Active
same,inhibition,[4],85%
same,inhibition,[5],Active
same,inhibition,[6],Dose-dependent effect
same,inhibition,[7],Dose-dependent effect
same,Activity,[8],tde
same,Activity,[9],46.9%
same,inhibition,3T3-L1 [10],Active
same,inhibition,[11],Dose-dependent effect
same,Activity,[12],Active
same,inhibition,3T3-L1 [13],Active
same,Activity,3T3-L1 [14],1.58%
same,inhibition,[15],Active
